From ChEMBL document CHEMBL2157923, “1,3-Azoles from ortho-naphthoquinones: synthesis of aryl substituted imidazoles and oxazoles and their potent activity against Mycobacterium tuberculosis” (Bioorg Med Chem, 2012) come the findings set out here.

The subject of assay [1] is Mycobacterium tuberculosis. As to the kind of experiment: Antimycobacterial activity against pan-susceptible Mycobacterium tuberculosis H37Rv ATCC 27294 after 7 days by resazurin microtitre assay. The format is functional. The procedure, abridged:
(§1)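 REMA MIC. Strains kept on Ogawa-Kudoh medium 14 days at 37 °C. Suspension vortexed and adjusted to McFarland tube 1 (3.2 × 10^6 cfu/mL), then diluted 1:20 in Middlebrook 7H9 with 10% OADC and glycerol. Compounds tested from 100 ug/mL down to 0.19 ug/mL. Incubated 7 days at 37 °C, resazurin added, 2 more days at 37 °C; colour change read.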

A further assay deals with PBMC. As to the kind of experiment: Cytotoxicity against human PBMC after 72 hrs by alamar blue assay. The assay is classed as cell-based. The procedure, abridged:
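Alamar Blue assay on human PBMC. Compounds at 0.048 to 25 µg/mL in DMSO (0.1%) added after 24 h and exposed 72 h. Resazurin added 24 h before the end. Absorbance read at 570 and 595 nm, medium blank subtracted, and % reduced computed with correction factor R0. Effect expressed as percentage of control.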

Assay [2] deals with Mycobacterium tuberculosis. Kind of assay: Antimycobacterial activity against pan-susceptible Mycobacterium tuberculosis H37Rv. The format is functional. A digest of the protocol: as §1

In brackets after ≈: the same amount, converted by molar mass. Activity calls are given as the source filed them. No cut-off for these calls is given here. A value given as a limit tells only on which side of the number the result lay.

In general, MIC refers to the lowest concentration found to suppress growth. Regarding `COc1ccccc1-c1nc2c([nH]1)c1c(c3ccccc32)OC(C)(C)CC1`, the MIC in assay [1] (H37Rv ATCC 27294, 168 h) is 17.4 µM (≈ 6.24 µg/mL).
On the same count and under the same terms, next, `CC1(C)CCc2c(c3ccccc3c3nc(-c4ccc(C#N)cc4)oc23)O1`: 17.6 µM (≈ 6.24 µg/mL); `C=CCC1=C(O)C(=O)c2ccccc2C1=O`: 467 µM (≈ 100 µg/mL).
Usually IC50 stands for the point on the concentration scale where inhibition reaches its midpoint. The low end stands for greater potency in that assay, the high end for weaker potency in that assay. As to `CC1(C)CCc2c(c3ccccc3c3nc(-c4cc5ccccc5cn4)[nH]c23)O1`, in the assay with PBMC, the IC50 is above 25 µg/mL. In assay [1] (H37Rv ATCC 27294, 168 h), this molecule came in with an MIC of 16.4 µM (≈ 6.22 µg/mL).
On to `CC1Cc2c(c3ccccc3c3nc(-c4ccc([N+](=O)[O-])cc4)oc23)O1` (stereo not drawn), for which, in assay [1] (H37Rv ATCC 27294, 168 h), the MIC was above 289 µM.
`CC1(C)CCc2c(c3ccccc3c3nc(-c4ccccc4Br)[nH]c23)O1` returned an IC50 in the assay with PBMC above 25 µg/mL. In assay [1] (H37Rv ATCC 27294, 168 h), this molecule yielded an MIC of 7.6 µM (≈ 3.1 µg/mL).
For `CC1(C)CCc2c(c3ccccc3c3nc(-c4cccc(Br)c4)[nH]c23)O1` the same measures were above 25 µg/mL and 15.3 µM (≈ 6.23 µg/mL).
In turn, `CO[C@H]1/C=C/O[C@@]2(C)Oc3c(C)c(O)c4c(O)c(c(/C=N/N5CCN(C)CC5)c(O)c4c3C2=O)NC(=O)/C(C)=C\C=C\[C@H](C)[C@H](O)[C@@H](C)[C@@H](O)[C@@H](C)[C@H](OC(C)=O)[C@@H]1C` [RIFAMPIN] yielded an MIC in assay [1] (H37Rv ATCC 27294, 168 h) of at most 0.1 µM.
On the same count and under the same terms, next, `Cc1ccccc1-c1nc2c([nH]1)c1c(c3ccccc32)OC(C)(C)CC1`: 9 µM (≈ 3.08 µg/mL).
With `CC1(C)CCc2c(c3ccccc3c3nc(-c4cccnc4)[nH]c23)O1`, in assay [1], the MIC entry was “inactive”.
In assay [1] (H37Rv ATCC 27294, 168 h), `CC1(C)CCc2c(c3ccccc3c3nc(-c4ccc([N+](=O)[O-])cc4)[nH]c23)O1` returned an MIC of 268 µM (≈ 100 µg/mL).
Still for that read-out and setting: next, `Cc1ccc(-c2nc3c([nH]2)c2c(c4ccccc43)OC(C)(C)C2)cc1`: above 304 µM.
As to `CC1(C)CCc2c(c3ccccc3c3nc(-c4ccc(C(F)(F)F)cc4)[nH]c23)O1`, the MIC result in assay [1] was “inactive”.
Turning to `CC1(C)CCc2c(c3ccccc3c3nc(-c4ccccc4C(F)(F)F)[nH]c23)O1`, in assay [1] (H37Rv ATCC 27294, 168 h), 4 µM (≈ 1.59 µg/mL) was the least that counted as inhibitory (MIC).
Turning to `C=CCC1Cc2c(c3ccccc3c3nc4ccccc4nc23)OC1(C)C` (stereo not drawn), in assay [2], inhibition of growth (MIC) required 0.78 µg/mL (≈ 2.2 µM).
`CC1(C)CCc2c(c3ccccc3c3nc(-c4ccc(C#N)cc4)[nH]c23)O1` showed an IC50 with PBMC above 25 µg/mL. In addition, the MIC result in assay [1] was “inactive”.
In assay [1] (H37Rv ATCC 27294, 168 h), `CC1CC2=C(O1)c1ccccc1C(=O)C2=O` (stereo not drawn) displayed an MIC of 14.5 µM (≈ 3.11 µg/mL).
`CC1(C)Cc2c(c3ccccc3c3nc(-c4ccccc4)[nH]c23)O1` had an IC50 in the assay with PBMC above 25 µg/mL. In assay [1] (H37Rv ATCC 27294, 168 h), the MIC was above 318 µM.
In the assay on PBMC, `CC1(C)CCc2c(c3ccccc3c3nc(-c4cccc([N+](=O)[O-])c4)[nH]c23)O1` registered an IC50 above 25 µg/mL. The MIC result in assay [1] is “inactive”.
On to `CC1(C)CCc2c(c3ccccc3c3nc(-c4ccc(F)cc4)[nH]c23)O1`, for which the IC50 in the assay on PBMC was above 25 µg/mL. In addition, 72.2 µM (≈ 25 µg/mL) was the least that counted as inhibitory in assay [1] (H37Rv ATCC 27294, 168 h) (MIC).
Take `CC1(C)CCc2c(c3ccccc3c3nc(-c4ccccn4)[nH]c23)O1`: in assay [1] (H37Rv ATCC 27294, 168 h), inhibition of growth (MIC) required 75.9 µM (≈ 25 µg/mL).
The same measure, in the same setting: next, `CC1(C)Cc2c(c3ccccc3c3nc(-c4ccc([N+](=O)[O-])cc4)oc23)O1`: above 278 µM.
Consider `CC1(C)CCc2c(c3ccccc3c3nc(-c4cccc(F)c4)[nH]c23)O1`, for which, in the assay on PBMC, the IC50 was above 25 µg/mL. Inhibition of growth in assay [1] (H37Rv ATCC 27294, 168 h) (MIC) required 9 µM (≈ 3.12 µg/mL).
`CC1(C)CCc2c(c3ccccc3c3nc(-c4cccc(C#N)c4)oc23)O1` came in with an MIC in assay [1] (H37Rv ATCC 27294, 168 h) of 35.2 µM (≈ 12.5 µg/mL).
In the assay on PBMC, `CC1(C)CCc2c(c3ccccc3c3nc(-c4ccccc4)[nH]c23)O1` showed an IC50 above 25 µg/mL. The molecule also yielded an MIC in assay [1] (H37Rv ATCC 27294, 168 h) above 304 µM.
Consider `CC1(C)CCc2c(c3ccccc3c3nc(-c4cnc5ccccc5c4)[nH]c23)O1`, for which, in assay [1], the MIC result was “inactive”.
As to `CC1(C)CCc2c(c3ccccc3c3nc(-c4cccc(C(F)(F)F)c4)[nH]c23)O1`, the minimum inhibitory concentration (MIC) in assay [1] (H37Rv ATCC 27294, 168 h) turned out to be 4 µM (≈ 1.59 µg/mL).
The same measure, in the same setting: next, `CC1(C)CCc2c(c3ccccc3c3nc(-c4ccccc4C#N)oc23)O1`: 35.2 µM (≈ 12.5 µg/mL).
`CC1(C)CCc2c(c3ccccc3c3nc(-c4ccc(Br)cc4)[nH]c23)O1` gave an IC50 with PBMC above 25 µg/mL. Moreover, the MIC entry in assay [1] is “inactive”.
With `Cc1ccc(-c2nc3c(o2)c2c(c4ccccc43)OC(C)(C)C2)cc1`, in assay [1] (H37Rv ATCC 27294, 168 h), the MIC is above 304 µM.
`CC1(C)CCc2c(c3ccccc3c3nc(-c4ccccc4[N+](=O)[O-])[nH]c23)O1` yielded an IC50 in the assay on PBMC above 25 µg/mL. Further, it took 268 µM (≈ 100 µg/mL) to inhibit growth in assay [1] (H37Rv ATCC 27294, 168 h) (MIC).
For the molecule `CC1(C)CCc2c(c3ccccc3c3nc(-c4ccc(Cl)cc4)[nH]c23)O1`, the IC50 in the assay with PBMC is above 25 µg/mL. In assay [1] (H37Rv ATCC 27294, 168 h), this molecule showed an MIC of 34.4 µM (≈ 12.5 µg/mL).
In assay [1] (H37Rv ATCC 27294, 168 h), `NNC(=O)c1ccncc1` [ISONIAZID] returned an MIC of at most 0.4 µM.
The molecule `CC1(C)CCc2c(c3ccccc3c3nc(-c4cccc(C#N)c4)[nH]c23)O1` displayed a half-inhibitory concentration (IC50) in the assay with PBMC above 25 µg/mL. In addition, the MIC entry in assay [1] is “inactive”.
In assay [2], `CC(C)CCc1c2[nH]c3ccccc3nc-2c2c(c1=O)CCCC2` yielded an MIC of at most 3 µg/mL.
